These results are taken from ChEMBL document CHEMBL3856290, “Discovery of TAK-272: A Novel, Potent, and Orally Active Renin Inhibitor” (ACS Med Chem Lett, 2016).

Counter-ions that a name gives are not always drawn. The source made the active and inactive calls. The rule behind the calls is not given here.

Data set [1] in a line: Plasma clearance in non-fasted rat at 0.1 mg/kg, iv or 1 mg/kg, po administered through cassette dosing by LC/MS/MS analysis. It counts as ADME, organism-based. The following applies: in vivo. The method in brief:
(§1)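 Cassette dosing to non-fasted rats, either 0.1 mg/kg iv or 1 mg/kg po. Blood was sampled after dosing and spun to plasma. Plasma was deproteinized and centrifuged, and compound levels in the supernatant were measured by LC/MS/MS.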

Data set [2] can be described thus: AUC in non-fasted rat at 1 mg/kg, po administered through cassette dosing by LC/MS/MS analysis. The conditions noted are these: in vivo. It counts as ADME, organism-based. The method in brief: as §1
A short description of data set [3]: Oral bioavailability in non-fasted rat at 1 mg/kg administered through cassette dosing by LC/MS/MS analysis. It counts as ADME, organism-based. The following applies: in vivo. The method in brief: as §1
Data set [4] addresses T1, Renin (Homo sapiens, UniProt P00797).
T1 sequence (P00797 whole entry): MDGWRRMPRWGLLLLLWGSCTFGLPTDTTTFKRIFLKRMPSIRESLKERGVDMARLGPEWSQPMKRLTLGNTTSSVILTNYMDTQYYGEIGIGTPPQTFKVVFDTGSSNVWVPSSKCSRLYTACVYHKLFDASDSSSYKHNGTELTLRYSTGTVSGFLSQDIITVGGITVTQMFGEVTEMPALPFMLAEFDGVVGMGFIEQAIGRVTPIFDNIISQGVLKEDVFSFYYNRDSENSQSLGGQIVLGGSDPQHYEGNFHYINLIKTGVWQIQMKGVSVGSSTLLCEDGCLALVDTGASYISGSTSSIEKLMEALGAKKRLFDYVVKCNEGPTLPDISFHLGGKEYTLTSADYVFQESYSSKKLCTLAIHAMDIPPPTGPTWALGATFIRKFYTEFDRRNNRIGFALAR
Kind of data set: Inhibition of recombinant human preprorenin expressed in human 293F cells using angiotensinogen as substrate preincubated for 10 mins followed by substrate addition measured after 30 mins by ELISA. On the technique in general: An ELISA detects its analyte on a solid surface through an enzyme-linked reagent.

Data set [5] addresses T1, Renin. As to the kind of experiment: Inhibition of renin in human plasma by radioimmunoassay. It counts as cell-free.
Data set [6] has as its system Rattus norvegicus. Kind of data set: Antihypertensive activity in human angiotensinogen and renin double transgenic rat model assessed as reduction in systolic blood pressure at 75 mg/kg, po after 5 hrs by tail-cuff method. It counts as functional, organism-based. Summed up: (§2)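 Male hAOPEN-hREN double transgenic rats, 5 weeks old. Drugs were dissolved in 0.5% methylcellulose and given orally; vehicle-dosed rats served as controls. Systolic pressure was read by tail-cuff before dosing and at 5 and 24 h after dosing.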

Data set [7] relates to Rattus norvegicus. Kind of data set: Antihypertensive activity in human angiotensinogen and renin double transgenic rat model assessed as reduction in systolic blood pressure at 75 mg/kg, po after 24 hrs by tail-cuff method. It counts as functional, organism-based. Summed up: as §2
Data set [8] can be described thus: Inhibition of pepsin (unknown origin). Details: species or system Homo sapiens.
Another data set has as its target Cathepsin D (Homo sapiens, UniProt P07339). As to the kind of experiment: Inhibition of cathepsin D (unknown origin).
Data set [9] deals with Rattus norvegicus. As to the kind of experiment: Antihypertensive activity in human angiotensinogen and renin double transgenic rat model assessed as reduction in systolic blood pressure at 3 mg/kg, po after 5 hrs by tail-cuff method. It counts as functional, organism-based. Summed up:
as §2

Data set [10] concerns Rattus norvegicus. Kind of data set: Antihypertensive activity in human angiotensinogen and renin double transgenic rat model assessed as reduction in systolic blood pressure at 10 mg/kg, po after 5 hrs by tail-cuff method. It counts as functional, organism-based. The method in brief: as §2
Data set [11] deals with Rattus norvegicus. Kind of data set: Antihypertensive activity in human angiotensinogen and renin double transgenic rat model assessed as reduction in systolic blood pressure at 10 mg/kg, po after 24 hrs by tail-cuff method. It counts as functional, organism-based. Summed up:
as §2

Data set [12] concerns Rattus norvegicus. Kind of data set: Antihypertensive activity in po dosed human angiotensinogen and renin double transgenic rat model assessed as reduction in systolic blood pressure after 5 to 24 hrs by tail-cuff method. It counts as functional, organism-based. Summed up: as §2

Sequence of Cathepsin D (P07339 65-162 limits assumed): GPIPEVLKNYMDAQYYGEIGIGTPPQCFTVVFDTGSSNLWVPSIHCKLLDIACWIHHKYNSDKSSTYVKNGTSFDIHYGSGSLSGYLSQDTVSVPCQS
Sequence of Cathepsin D (P07339 169-412 limits assumed): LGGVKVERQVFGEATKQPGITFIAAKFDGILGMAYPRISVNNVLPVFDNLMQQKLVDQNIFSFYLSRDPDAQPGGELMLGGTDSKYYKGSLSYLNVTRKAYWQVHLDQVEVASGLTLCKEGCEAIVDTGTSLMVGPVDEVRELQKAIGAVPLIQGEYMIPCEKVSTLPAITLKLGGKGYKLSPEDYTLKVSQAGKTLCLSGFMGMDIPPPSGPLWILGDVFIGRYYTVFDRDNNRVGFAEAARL

Broadly, the AUC is concentration integrated over time. The compound `CCCCCCc1nc(C(C)(C)C)ncc1C(=O)N(CC(C)C)[C@@H]1CNC[C@H](C(=O)N2CCOCC2)C1` yielded a CL in data set [1] of 40.12 mL/min/kg. The same compound came in with an area under the curve (AUC) in data set [2] of 20.9 ng·h/mL. Also, in data set [3], the F is 5%.

The IC50 is the concentration that inhibits the measured activity by half. Regarding `COC(=O)[C@H]1CNC[C@@H](N(CC(C)C)C(=O)c2cnc(C(C)(C)C)nc2NCc2ccco2)C1` (racemic), the results for the IC50 on Renin [4] and at Renin [5] were 0.44 nM and 1.4 nM, respectively.

`COCCCOc1cc(C[C@@H](C[C@H](N)[C@@H](O)C[C@H](C(=O)NCC(C)(C)C(N)=O)C(C)C)C(C)C)ccc1OC`: the outcome in the data set with Rattus norvegicus [6] and in the data set on Rattus norvegicus [7] was Active.

Turning to `COCCCCn1c(C(=O)N(CC(C)C)[C@@H]2CNC[C@H](C(=O)N3CCOCC3)C2)nc2ccccc21` [IMARIKIREN HYDROCHLORIDE], the half-inhibitory concentration (IC50) (in data set [8]; at Cathepsin D) was more than 10000 nM in each case. The outcome with Rattus norvegicus [9], in the data set on Rattus norvegicus [10] and with Rattus norvegicus [11] was Active. For the same compound, the Activity result in the data set with Rattus norvegicus [12] is “Dose-dependent effect”.

On to `COC(=O)[C@H]1CNC[C@@H](N(CC(C)C)C(=O)c2cnc(C(C)(C)C)nc2NCc2ccco2)C1`, for which the values for the IC50 at Renin [4] and against Renin [5] were 0.039 nM and 0.35 nM, respectively.

As to `COCCCNc1nc(C(C)(C)C)ncc1C(=O)N(CC(C)C)[C@@H]1CNC[C@H](C(N)=O)C1`, the IC50 on Renin [4] is 1.4 nM; against Renin [5], 4.5 nM.

For the compound `COC(=O)[C@@H]1CNC[C@H](N(CC(C)C)C(=O)c2cnc(C(C)(C)C)nc2NCc2ccco2)C1`, the IC50 was 1.2 nM at Renin [4] and more than 10 nM on Renin [5].

Consider `COCCCNc1nc(C(C)(C)C)ncc1C(=O)N(CC(C)C)[C@@H]1CNC[C@H](C(=O)OC)C1`, for which the IC50 amounted to 2.6 nM on Renin [4] and 5.2 nM at Renin [5].

Turning to `CC(C)CN(C(=O)c1cnc(C(C)(C)C)nc1NCc1ccco1)[C@H]1CCCNC1`, the concentration for half-maximal inhibition (IC50) at Renin [4] was 0.58 nM; against Renin [5], 4.6 nM.

For `COC(=O)[C@@H]1CNC[C@@H](N(CC(C)C)C(=O)c2cnc(C(C)(C)C)nc2NCc2ccco2)C1` (relative stereo), the half-maximal inhibitory concentration (IC50) on Renin [4] was 3.3 nM; against Renin [5], 10 nM.

As to `COCCCNc1nc(C(C)(C)C)ncc1C(=O)N(CC(C)C)[C@@H]1CNC[C@H](C(=O)N2CCOCC2)C1`, the CL in [1] is 92.32 mL/min/kg. The compound also displayed a F in data set [3] of less than 1%.
